Laboratory results: ChEMBL document CHEMBL1629582, “Novel nucleotide human immunodeficiency virus reverse transcriptase inhibitor GS-9148 with a low nephrotoxic potential: characterization of renal transport and accumulation” (Antimicrob Agents Chemother, 2009)

Tests used:
[1] = Drug uptake in human kidney cortex at 5 uM by liquid scintillation counting in presence of 500 uM of probenecid; assay type: ADME, tissue-based
[2] = Cytotoxicity against CHO cells after 120 hrs by Cell-Titer Glo assay; assay type: cell-based, Cricetulus griseus; conditions: chinese hamster
Outline: (§1)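 CHO cells carrying hOAT1 or empty vector were seeded in parallel at 3 × 10³/well. After 24 h, serial drug dilutions were added in triplicate and incubated 120 h. Viability was read by luminescence relative to untreated wells. CC50 was taken by nonlinear regression from two independent experiments, mean ± SD.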

[3] = molecular target: T1, Solute carrier family 22 member 6 (Homo sapiens, UniProt Q4U2R8); assay: Activity of human OAT1 transfected in CHO cells measured per 10^6 cells; assay type: cell-based
T1 sequence (Q4U2R8 whole entry): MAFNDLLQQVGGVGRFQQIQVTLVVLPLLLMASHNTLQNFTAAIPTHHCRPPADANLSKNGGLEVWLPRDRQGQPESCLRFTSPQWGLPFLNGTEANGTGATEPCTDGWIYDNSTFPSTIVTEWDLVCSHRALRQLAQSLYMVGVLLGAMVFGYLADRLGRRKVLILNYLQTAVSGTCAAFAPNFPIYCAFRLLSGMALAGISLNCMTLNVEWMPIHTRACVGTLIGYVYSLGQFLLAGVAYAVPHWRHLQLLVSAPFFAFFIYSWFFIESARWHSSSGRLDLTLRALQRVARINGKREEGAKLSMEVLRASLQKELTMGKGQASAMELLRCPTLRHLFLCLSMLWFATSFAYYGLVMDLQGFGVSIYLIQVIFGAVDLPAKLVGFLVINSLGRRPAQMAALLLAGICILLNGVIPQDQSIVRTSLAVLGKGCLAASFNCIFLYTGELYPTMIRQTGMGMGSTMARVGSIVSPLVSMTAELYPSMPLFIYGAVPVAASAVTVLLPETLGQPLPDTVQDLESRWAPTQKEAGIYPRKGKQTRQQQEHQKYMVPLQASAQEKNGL
Outline: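 Radiolabelled substrate at various concentrations incubated 20 min at 37°C with CHO cells stably expressing hOAT1 in Waymouth buffer (pH 7.2). Cells washed in ice-cold PBS, lysed in 0.3% Triton X-100, uptake read by scintillation counting. Km and Vmax fitted by Michaelis-Menten. Two independent experiments in duplicate, mean ± SD.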

OAT1 = assay: Cytotoxicity against CHO cells expressing hOAT1 after 120 hrs by Cell-Titer Glo assay; assay type: ADME, cell-based, Cricetulus griseus; conditions: chinese hamster; outline: as §1
CHO [4] = assay: Cellular uptake in CHO cells expressing hOAT1 at 10 uM by liquid scintillation counting in presence of 500 uM of probenecid relative to control; assay type: ADME, cell-based, Cricetulus griseus; conditions: chinese hamster
Outline: (§2)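 Radiolabeled nucleotide at 10 μM was incubated at 37°C in Waymouth buffer pH 7.2 with transporter-expressing cells (CHO-hOAT1 or BHK-hOAT3) and matching empty-vector control cells, with or without 500 μM probenecid. Uptake was sampled at several time points, with longer times for hOAT3. Washed cells were lysed in Triton X-100 and counted by scintillation. Two independent experiments in duplicate, mean ± SD; two-tailed paired t test.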

[5] = Percent of urinary material present as GS-9148 in dog urine at 3 mg/kg, po
[6] = Cellular uptake in human HEK293T cells expressing MRP4 efflux transporter at 5 uM by liquid scintillation counting relative to control; conditions: hek-293t
[7] = Drug level in dog kidney at 3 mg/kg, po after 24 hrs by liquid scintillation counting; assay type: ADME, organism-based, Canis lupus familiaris; parameters: dose 3 mg/kg, route oral; conditions: in vivo
Outline: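 Three fasted dogs were given 3.0 mg/kg [14C]prodrug (10 μCi/kg) orally in 50 mM citrate pH 2.2. Kidneys were excised at 24 h, rinsed, blotted and weighed, then combusted and counted by scintillation. Values are μg equivalents per gram tissue, mean ± SD of three dogs.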

[8] = Renal clearance in dog urine at 3 mg/kg, po; assay type: ADME, organism-based, Canis lupus familiaris; parameters: dose 3 mg/kg, route oral; conditions: read-out: CL_renal (converted)
Outline: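 Fasted dogs were given 3.0 mg/kg [14C]prodrug (10 μCi/kg) in 50 mM citrate pH 2.2 by oral gavage. Urine was collected on dry ice over 0–8 and 8–24 h and counted by scintillation. Parent nucleotide in pooled 0–24 h urine was measured by radio-HPLC on a C18 column with an ammonium formate/acetonitrile gradient. Renal clearance = 24-h urinary amount / 24-h plasma exposure / body weight; three dogs.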

[9] = Cellular uptake in BHK21 cells expressing hOAT3 at 10 uM by liquid scintillation counting relative to control; assay type: ADME, cell-based, Mesocricetus auratus; conditions: hamster, bhk-21, 10 µM; outline: as §2
[10] = Cellular uptake in BHK21 cells expressing hOAT3 at 10 uM by liquid scintillation counting in presence of 500 uM of probenecid relative to control; assay type: ADME, cell-based, Mesocricetus auratus; conditions: hamster, bhk-21, 10 µM; outline: as §2
CHO [11] = assay: Cellular uptake in CHO cells expressing hOAT1 at 10 uM by liquid scintillation counting relative to control; assay type: ADME, cell-based, Cricetulus griseus; conditions: chinese hamster; outline: as §2
[12] = Cellular uptake in human HEK293T cells expressing MRP4 efflux transporter assessed as accumulation of GS-9148 metabolite at 5 uM by liquid scintillation counting relative to control; assay type: ADME, cell-based; conditions: hek-293t
[13] = Cellular uptake in human HEK293T cells expressing MRP4 efflux transporter at 5 uM by liquid scintillation counting in presence of 30 uM efflux inhibitor MK-571 relative to control; conditions: hek-293t
[14] = AUC (0 to 24 hrs) in dog at 3 mg/kg, po; assay type: ADME, organism-based, Canis lupus familiaris; parameters: time < 24 hr, dose 3 mg/kg, route oral; conditions: plasma
OAT1 (SLC22A6) = molecular target: T2, OAT1 (SLC22A6) (Homo sapiens, UniProt Q4U2R8); assay: (§3) Activity of human OAT1 transfected in CHO cells; assay type: cell-based
T2 sequence (Q4U2R8 whole entry): T1 sequence (Q4U2R8 whole entry)
Outline: (§4)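 CHO cells stably transfected with human OAT1, with empty-vector CHO cells run in parallel, seeded 48 h ahead. Radiolabeled substrate was given at a range of concentrations for 20 min at 37°C in Waymouth buffer pH 7.2. Cells were washed in ice-cold PBS, lysed in Triton X-100 and counted by scintillation. Km and Vmax came from Michaelis-Menten fitting; two independent experiments in duplicate, mean ± SD.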

[15] = substrate: Nc1ncnc2c1ncn2[C@@H]1O[C@H](OCP(=O)(O)O)C=C1F; assay: as §3; assay type: cell-based; outline: as §4
[16] = substrate: Nc1ncnc2c1ncn2CCOCP(=O)(O)O; assay: (§5) Activity of human OAT3 transfected in BHK-21 cells; assay type: cell-based
Outline: (§6)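 BHK-21 cells stably transfected with human OAT3 (the clone with highest probenecid-sensitive uptake), with empty-vector BHK cells in parallel, seeded on fibronectin 24 h ahead. Radiolabeled substrate was given at a range of concentrations for 120 min at 37°C in Waymouth buffer pH 7.2. Lysates were counted by scintillation. Km and Vmax came from Michaelis-Menten fitting; two independent experiments in duplicate.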

[17] = substrate: Nc1ncnc2c1ncn2[C@@H]1O[C@H](OCP(=O)(O)O)C=C1F; assay: as §5; assay type: cell-based; outline: as §6
[18] = substrate: C[C@H](Cn1cnc2c(N)ncnc21)OCP(=O)(O)O; assay: as §5; assay type: cell-based; outline: as §6

In the case of `Nc1ncnc2c1ncn2CCOCP(=O)(O)O` [ADEFOVIR], the Drug uptake [1] is reported as “Active”, the CC50 at 120 h [2] is reported as ≥ 2000 µM and the Vmax [3] is reported as 46 pmol/min.

With `Nc1ccn(C[C@@H](CO)OCP(=O)(O)O)c(=O)n1.O.O` [CIDOFOVIR] the CC50 at 120 h [2] was 520 µM, the CC50 at 120 h (OAT1) was 3 µM and the Vmax [3] was 103 pmol/min.

With `Nc1ncnc2c1ncn2[C@@H]1O[C@H](OCP(=O)(O)O)C=C1F` [GS-9148] the Drug uptake (CHO [4]) was “Not Active”, the percent of urinary material as GS-9148 [5] was 84% and the Drug uptake [6] was “Not Active”. It also gave a Drug uptake [7] of 2.49 µg/g, a CL renal [8] of 7.83 mL/min/kg and a CC50 at 120 h (OAT1) of 435 µM. For the same molecule, the Drug uptake [9] was “Active”, the Drug uptake [10] was “Not Active” and the Drug uptake (CHO [11]) was “Active”. For the same molecule, the Drug uptake [12] was “Active”, the Drug uptake [13] was “Active” and the AUC(0-t) at 24 h [14] was 4.9 µM·h.

Work on `C[C@H](Cn1cnc2c(N)ncnc21)OCP(=O)(O)O` [TENOFOVIR ANHYDROUS] yielded a Vmax [3] of 110 pmol/min and a Km (OAT1 (SLC22A6)) of 33.8 µM.

B1: Solute carrier family 22 member 6 (Homo sapiens) (protein)
chain: T1 sequence (Q4U2R8 whole entry)
In the case of B1, the Km [15] is reported as 259 µM and the Vmax [15] is reported as 7.8e-06 µmol/min.

B2: Organic anion transporter 3 (Homo sapiens) (protein)
chain: MTFSEILDRVGSMGHFQFLHVAILGLPILNMANHNLLQIFTAATPVHHCRPPHNASTGPWVLPMGPNGKPERCLRFVHPPNASLPNDTQRAMEPCLDGWVYNSTKDSIVTEWDLVCNSNKLKEMAQSIFMAGILIGGLVLGDLSDRFGRRPILTCSYLLLAASGSGAAFSPTFPIYMVFRFLCGFGISGITLSTVILNVEWVPTRMRAIMSTALGYCYTFGQFILPGLAYAIPQWRWLQLTVSIPFFVFFLSSWWTPESIRWLVLSGKSSKALKILRRVAVFNGKKEEGERLSLEELKLNLQKEISLAKAKYTASDLFRIPMLRRMTFCLSLAWFATGFAYYSLAMGVEEFGVNLYILQIIFGGVDVPAKFITILSLSYLGRHTTQAAALLLAGGAILALTFVPLDLQTVRTVLAVFGKGCLSSSFSCLFLYTSELYPTVIRQTGMGVSNLWTRVGSMVSPLVKITGEVQPFIPNIIYGITALLGGSAALFLPETLNQPLPETIEDLENWSLRAKKPKQEPEVEKASQRIPLQPHGPGLGSS
B2 showed a Km [16] of 1220 µM, a Vmax [16] of 0.000131 µmol/min and a Km [17] of 1220 µM. It also gave a Vmax [17] of 1.95e-05 µmol/min, a Km [18] of 770 µM and a Vmax [18] of 2.87e-05 µmol/min.
